APJ agonist: APJ receptor agonism; CHO-K1 APJ PathHunter beta-arrestin, luminescence; 0% DMSO wells, 100% apelin; activation, % at 20 µM; 0.11% of 330,000 active;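 active = activation more than six SD over the plate average, tested at 20 µM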;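 note: 0% = DMSO alone and 100% = apelin-13 at 10 nM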
Target sequence (P35414 whole entry, looked up): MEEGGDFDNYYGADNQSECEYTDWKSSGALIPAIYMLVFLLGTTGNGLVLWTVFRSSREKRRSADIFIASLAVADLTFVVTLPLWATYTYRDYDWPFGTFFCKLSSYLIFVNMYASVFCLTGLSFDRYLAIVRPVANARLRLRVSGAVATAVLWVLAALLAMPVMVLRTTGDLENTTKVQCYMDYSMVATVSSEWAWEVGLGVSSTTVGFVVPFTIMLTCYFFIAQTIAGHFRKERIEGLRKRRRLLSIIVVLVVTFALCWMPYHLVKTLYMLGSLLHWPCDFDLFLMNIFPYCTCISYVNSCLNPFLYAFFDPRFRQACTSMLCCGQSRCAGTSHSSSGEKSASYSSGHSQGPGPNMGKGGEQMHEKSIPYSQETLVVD
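Material: engineered CHO-K1 APJ arrestin reporter cells; amount: 1000 CHO-K1 reporter cells seeded per well; incubation: compound stimulation 90 min at 25 °C, detection 60 min; signal: luminescent beta-gal fragment complementation, chemiluminescent substrate; read-out basis: APJ agonist activity; controls: DMSO-only wells as negative, 10 nM Apelin-13 as positive control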
HTR2A ag: mouse HTR2A agonism via beta-arrestin recruitment; P35363; CHO-K1 mHTR2A beta-arrestin complementation, luminescence; percent of 30 µM serotonin response; activation, % at 7.6 µM; 0.66% of 360,000 active;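 active = activation above a run cutoff, the mean activation of all tested compounds plus 3 SD, cut at about 14% in these data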;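 note: 0% = plate median of compound wells and 100% = 30 µM serotonin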
CXCR6 inh: inhibitors of human CXCR6 receptor | inhibition, % at 20 µM | 0.36% of 360,000 active | CHO-K1 PathHunter CXCR6 beta-arrestin, luminescence | AID 602244; in the data active = inhibition above about 34%, passing the limit was not always enough;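 note: antagonist mode with CXCL16 agonist at 10 nM final; 0% = 10 nM CXCL16 with DMSO and 100% = unstimulated wells without agonist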
CCR6 antag: CCR6 (human) receptor antagonism; P51684; CHO-K1 CCR6 PathHunter beta-arrestin, luminescence, CCL20-stimulated; inhibition, % at 20 µM; 0.49% of 340,000 active;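 active = compounds whose inhibition of the agonist-driven luminescence signal at 20 µM reaches about 50%, limit read from the data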;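 note: cells stimulated with CCL20 at 14 nM final; plate controls were DMSO with CCL20 for no effect and DMSO without agonist for full effect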
EBI2 block: EBI2 (human) antagonism; P32249; EBI2 beta-arrestin recruitment, luminescence, 7a,25-OHC stimulated; inhibition, % at 5 µM; 0.81% of 360,000 active; in the data active = inhibition above about 38%;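 note: enzyme fragment complementation signal reports receptor beta-arrestin coupling in cells; 0% = agonist plus DMSO wells and 100% = wells without agonist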
Target sequence (P32249 whole entry, looked up, the tested form may be a part): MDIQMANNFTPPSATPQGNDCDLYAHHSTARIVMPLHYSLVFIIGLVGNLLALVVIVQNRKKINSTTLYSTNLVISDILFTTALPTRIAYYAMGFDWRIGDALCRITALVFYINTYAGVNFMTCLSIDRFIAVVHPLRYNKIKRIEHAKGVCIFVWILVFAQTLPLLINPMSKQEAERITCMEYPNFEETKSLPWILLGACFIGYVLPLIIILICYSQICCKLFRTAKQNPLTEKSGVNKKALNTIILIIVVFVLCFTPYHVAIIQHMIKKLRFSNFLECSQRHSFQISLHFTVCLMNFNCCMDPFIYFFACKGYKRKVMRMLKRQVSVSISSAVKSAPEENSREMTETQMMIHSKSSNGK
APJ antag: antagonists of human APJ apelin receptor | inhibition, % at 20 µM | CHO-K1 APJ beta-arrestin complementation, luminescence | 0.32% of 330,000 active | P35414;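 active = inhibition above about 40% at 20 µM, limit read from the data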;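 note: cells challenged with 10 nM apelin-13 agonist together with compound; plate controls were apelin-13 plus DMSO wells for no effect and DMSO wells lacking apelin-13 for full effect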
EBI2 conf: EBI2 (human) antagonism, single concentration confirmation; inhibition, % at 5 µM; AID 651997; shares compounds with EBI2 block; 29% of 2,400 active; EBI2 beta-arrestin luminescence, 7a,25-OHC antagonism;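 active = inhibition of at least 50%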
EBI2 agonist: activates EBI2, counter-screen for EBI2 antagonists. shares compounds with EBI2 block. EBI2-expressing cells, agonist mode, luminescence, 60 min; 0% vehicle, 100% 7α,25-dihydroxycholesterol control. activation, % at 5 µM. 2,400 tested, under 10 active. AID 652000;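 active = activation of at least 50%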
bGal cs: counter-screen for EBI2 antagonists: E. coli beta-galactosidase inhibition; shares compounds with EBI2 block; purified beta-galactosidase, luminescent Galacton Star, 15 min; inhibition, % at 5 µM; 1% of 2,400 active;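 active = replicate-average signal at least 3 plate SD below neutral wells, shown as high inhibition, flagging enzyme-inhibiting false positives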;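 note: 0% = DMSO wells with enzyme and 100% = wells lacking enzyme; higher means stronger loss of beta-gal luminescence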
Numbers without * were called inactive; x = no result shown. An excerpt weighted towards active compounds, which were near 2.2% of everything screened.

SMILES	APJ agonist	HTR2A ag	CXCR6 inh	CCR6 antag	EBI2 block	APJ antag	EBI2 conf	EBI2 agonist	bGal cs
OC[C@@H]1CN(Cc2ccccc2)C[C@H](n2cnc3c(NCc4ccco4)ncnc32)O1	x	3.1	-5.0	x	-10.2	x	x	x	x
Cc1cc(Cl)c2oc(C(=O)N3CCN(C(=O)c4ccco4)CC3)c(C)c2c1	3.2	-1.6	1.4	7.8	44.4*	-41.6	19.9	-1.6	-7.2
C=CCNc1nnnc2c1sc1nc(N3CCOCC3)c3c(c12)CCCC3	-4.0	-5.5	-5.4	7.7	51.5*	4.5	19.1	0.3	1.8
N#C/C(=C\c1ccc(Cl)c([N+](=O)[O-])c1)c1ccccn1	5.4	1.1	-13.4	-5.4	52.9*	-6.7	58.3*	3.3	-0.4
COc1cc(/C=c2\sc3n(c2=O)C(c2ccccc2)C(c2ccccc2)=NN=3)ccc1O (stereo not given)	-5.4	-0.7	35.0	40.8	49.5*	21.3	42.9	-1.2	9.9
CCOc1ccccc1N1CCN(C(=O)c2ccc3[nH]c4c(c3c2)CCCC4)CC1	-3.7	-1.7	-2.3	1.2	-2.4	3.2	x	x	x
CCOC(=O)C1CCN(C(=O)c2cc3c(ccc4ccccc43)o2)CC1	-5.1	-1.1	-5.4	34.5	77.7*	12.5	64.0*	-1.3	-11.2
Cc1ccc(OCCOC(=O)C2CCN(S(=O)(=O)c3ccc(C)c(C)c3)CC2)cc1	-1.7	-6.9	-1.0	1.8	56.3*	11.1	26.0	-0.1	6.5
COc1cc(NS(=O)(=O)c2ccc(NC(=S)Nc3ccccc3)cc2)nc(OC)n1	9.4	6.4	-7.4	-1.8	-2.0	5.6	x	x	x
COc1ccc(OCC(=O)N2CCN(C(=O)c3ccc(F)cc3)CC2)cc1	-0.4	-5.6	7.8	7.5	79.5*	7.7	65.2*	1.0	5.1
COc1cc(/C=C(\C#N)C(=O)NCc2ccccc2)ccc1OCc1ccc(C(=O)O)cc1	0.8	2.3	6.2	9.2	-8.4	13.5	x	x	x
O=C(/C=C/c1cccs1)N1CCC2(CC1)Oc1ccc(Cl)cc1C(=O)C21CC(c2ccccc2)=NO1 (stereo not given)	-0.1	-2.0	-0.3	7.3	61.0*	10.0	39.7	-1.0	5.5
CCCc1ccc(C(O)c2ncc(-c3ccccc3F)[nH]2)cc1 (stereo not given)	x	2.1	-9.9	x	4.3	x	x	x	x
Cc1c(C(=O)N2CCN(C/C=C/c3ccccc3)CC2)oc2c(F)cccc12	-4.1	-13.7	3.4	12.9	32.1	-8.1	x	x	x
CCN1CCN(C(=O)c2cc3c(s2)-c2c(C)cccc2OC3)CC1	-2.6	-5.1	-1.2	8.0	91.5*	11.8	78.1*	0.8	7.0
Cc1ccc(S(=O)(=O)N2[C@H](c3cccc(Cl)c3)CC(=O)[C@@H]3CN(S(=O)(=O)c4ccccc4C)[C@H](c4ccc(Cl)cc4)C[C@@H]32)cc1	x	3.2	-6.7	x	-12.3	x	x	x	x
COc1ccc(-c2[nH]ncc2CN2CCN(C(=O)c3ccco3)CC2)cc1F	-1.9	1.2	-2.6	9.0	2.4	6.7	x	x	x
Cc1ccc(C2=NOC(=O)/C2=C\c2ccccc2)cc1	-0.6	-1.4	-7.9	7.5	6.7	8.4	x	x	x
Clc1ccc(-c2nnc(CCc3ccccc3)o2)c(Cl)c1	-7.0	-1.5	-0.9	21.1	55.4*	-11.2	41.3	1.4	1.2
O=C(Cn1cccc1C(=O)c1ccccc1)NCCc1ccc(Cl)cc1	-3.8	-0.2	0.0	10.7	48.9*	19.1	16.3	0.6	4.7
COCCOC(=O)c1c(NC(=O)COC(=O)Cc2cccc(OC)c2)sc(C(N)=O)c1C	-9.7	-6.0	-0.5	10.3	44.3*	13.5	17.5	-1.6	-18.7
OC(c1cc(Cl)cc(Cl)c1)c1ncc(-c2cccc(F)c2)[nH]1 (stereo not given)	x	5.8	-12.2	x	8.2	x	x	x	x
Clc1ccc(-c2cnc(Oc3ccccc3)nc2)cc1	-5.5	4.2	-6.3	14.4	72.9*	18.8	46.5	2.6	4.1
COc1ccc(N2CCN(C(=O)c3oc4ccccc4c3C)CC2)cc1	-1.0	0.7	-0.4	1.1	20.7	2.1	x	x	x
O=C(CCn1cnc2ccccc21)N/N=C/C=C/c1ccccc1	1.3	3.8	-3.9	8.0	45.8*	5.8	52.0*	0.7	5.0
SMILES	APJ agonist	HTR2A ag	CXCR6 inh	CCR6 antag	EBI2 block	APJ antag	EBI2 conf	EBI2 agonist	bGal cs
CC1(C(=O)NS(=O)(=O)c2cccc(OC(F)F)c2)CCN1C(=O)c1ccco1 (stereo not given)	x	4.8	1.4	x	2.2	x	x	x	x
CC(C)c1cc(C(=O)Nc2cc(Cl)ccc2O)no1	2.0	3.6	5.3	9.7	7.9	-49.8	x	x	x
COc1ccc(-c2cc(C(=O)N3CCN(C(c4ccccc4)c4ccccc4)CC3)no2)cc1	-5.2	4.0	0.3	12.7	90.8*	0.3	76.3*	0.2	9.1
CC(C)C(NC(=O)c1ccccc1)C(=O)N1CCN(C/C=C/c2ccccc2)CC1 (stereo not given)	-2.3	-11.5	9.3	2.5	22.4	6.4	x	x	x
COCCOC(=O)N1CCCCC1c1cc(C(=O)Nc2cccc3c2CCCC3)no1 (stereo not given)	x	-3.9	5.1	x	29.9	x	x	x	x
CCN(CC)CCC12CC(C)OC1=Nc1ccccc1NC2=O (stereo not given)	x	1.8	3.7	x	-3.9	x	x	x	x
CN(C(=O)c1cccc(NC(=O)Cc2ccc(NC(=O)C3CCN(S(=O)(=O)c4cccc([N+](=O)[O-])c4)CC3)cc2)c1)C1CCC1	x	6.1	-4.6	9.1	76.5*	x	14.3	-2.0	-3.7
CC1CCN(C(=O)c2cc3c(ccc4ccccc43)o2)CC1	-5.8	2.3	5.2	31.3	81.8*	-20.3	61.8*	0.3	-4.9
COc1ncc(-c2ccc(N3C(c4ccsc4)=Cc4ccc(F)cc4C3CC(C)=O)cc2)cn1 (stereo not given)	x	5.9	4.0	x	-0.4	x	x	x	x
COC(=O)N/N=C/c1ccc(-c2cccc(Cl)c2)o1	-0.6	-3.4	-2.4	-2.2	-4.1	-20.3	x	x	x
Cc1ccc(/C=N/NC(=S)NC2CCS(=O)(=O)C2)cc1 (stereo not given)	4.2	4.7	-8.3	0.6	44.0*	16.6	43.8	0.8	7.0
COc1ccc(CC(N)c2csc(NC(=O)Nc3ccccc3-c3ccccc3)n2)cc1 (stereo not given)	x	-2.2	-13.7	x	-4.9	x	x	x	x
C[C@@H]1CN([C@H](C)CO)S(=O)(=O)c2ccc(C#Cc3ccccc3F)cc2O[C@@H]1CN(C)C(=O)Cc1ccccc1	x	5.6	5.2	x	72.2*	x	79.3*	-0.9	-7.3

Screening data from PubChem.
